According to ChEMBL document CHEMBL1926550, “Synthesis and antibacterial activity of naphthyridone derivatives containing mono/difluoro-methyloxime pyrrolidine scaffolds” (2012):
In brackets after ≈: the same amount, converted by molar mass.

Columns and labels:
Assay type in all cases: functional
Staphylococcus aureus [1] = assay: Antibacterial activity against methicillin-resistant Staphylococcus aureus 10-1 after 18 hrs by two fold serial dilution method; settings: 10-1, 18 h
Procedure, shortened: (§1)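 Agar two-fold serial dilution in melted Mueller-Hinton agar, 128 to 0.008 μg/mL. Plates inoculated with 10⁴ cfu, incubated 35 °C for 18 h. MIC taken as lowest concentration giving no visible growth on the plate.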

[2] = system: Staphylococcus epidermidis; assay: Ratio of ciprofloxacin ED50 to compound ED50 for methicillin-resistant Staphylococcus epidermidis 10-4 infected KM mouse systemic infection model
Escherichia coli [3] = assay: Antibacterial activity against Escherichia coli 10-2 infected KM mouse systemic infection model assessed as decrease in mouse mortality administered orally twice after 1 and 4 hrs post infection measured up to 7 days; settings: 10-2, po
Procedure, shortened: (§2)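 Strains grown on MH agar at 35 °C for 18 h, suspended in gastric mucin. Male KM mice (19–21 g), groups of 10, infected intraperitoneally with 0.5 mL at 5–10× MLD. Four oral dose levels per drug at 1 and 4 h post infection. Mortality followed 7 days; ED50 with 95% confidence limits by Bliss method.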

Escherichia coli [4] = assay: Antibacterial activity against Escherichia coli 09-2 after 18 hrs by two fold serial dilution method; settings: 09-2, 18 h
Procedure, shortened: (§3)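 Agar two-fold serial dilution in melted Mueller-Hinton agar, final concentrations 128 down to 0.008 μg/mL. Plates inoculated with 10⁴ cfu and incubated at 35 °C for 18 h. MIC taken as the lowest concentration giving no visible growth on the plate.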

Escherichia coli [5] = assay: Antibacterial activity against Escherichia coli 10-3 after 18 hrs by two fold serial dilution method; settings: 10-3, 18 h; procedure, shortened: as §3
Staphylococcus aureus [6] = assay: Antibacterial activity against methicillin-sensitive Staphylococcus aureus 10-3 after 18 hrs by two fold serial dilution method; settings: 10-3, 18 h; procedure, shortened: as §3
Staphylococcus aureus [7] = assay: Antibacterial activity against methicillin-sensitive Staphylococcus aureus 10-6 after 18 hrs by two fold serial dilution method; settings: 10-6, 18 h; procedure, shortened: as §3
Pseudomonas aeruginosa [8] = assay: Antibacterial activity against Pseudomonas aeruginosa 10-1 after 18 hrs by two fold serial dilution method; settings: 10-1, 18 h; procedure, shortened: as §3
Enterococcus faecium [9] = assay: Antibacterial activity against Enterococcus faecium 09-2 after 18 hrs by two fold serial dilution method; settings: 09-2, 18 h; procedure, shortened: as §3
[10] = system: Staphylococcus epidermidis; assay: Antibacterial activity against methicillin-resistant Staphylococcus epidermidis 10-4 infected KM mouse systemic infection model assessed as decrease in mouse mortality administered orally twice after 1 and 4 hrs post infection measured up to 7 days; settings: 10-4, po; procedure, shortened: as §2
Escherichia coli [11] = assay: Antibacterial activity against Escherichia coli 10-2 after 18 hrs by two fold serial dilution method; settings: 10-2, 18 h; procedure, shortened: as §3
Klebsiella pneumoniae [12] = assay: Antibacterial activity against Klebsiella pneumoniae 09-2 after 18 hrs by two fold serial dilution method; settings: 09-2, 18 h; procedure, shortened: as §3
[13] = system: Staphylococcus epidermidis; assay: Antibacterial activity against methicillin-resistant Staphylococcus epidermidis 10-1 after 18 hrs by two fold serial dilution method; settings: 10-1, 18 h; procedure, shortened: as §1
Pseudomonas aeruginosa [14] = assay: Antibacterial activity against Pseudomonas aeruginosa ATCC 27853 after 18 hrs by two fold serial dilution method; settings: ATCC 27853, 18 h; procedure, shortened: as §3
Pseudomonas aeruginosa [15] = assay: Antibacterial activity against Pseudomonas aeruginosa 10-2 after 18 hrs by two fold serial dilution method; settings: 10-2, 18 h; procedure, shortened: as §3
Pseudomonas aeruginosa [16] = assay: Antibacterial activity against Pseudomonas aeruginosa 10-3 after 18 hrs by two fold serial dilution method; settings: 10-3, 18 h; procedure, shortened: as §3
Staphylococcus aureus [17] = assay: Antibacterial activity against methicillin-resistant Staphylococcus aureus 10-2 after 18 hrs by two fold serial dilution method; settings: 10-2, 18 h; procedure, shortened: as §1
Klebsiella pneumoniae [18] = assay: Antibacterial activity against Klebsiella pneumoniae 10-3 after 18 hrs by two fold serial dilution method; settings: 10-3, 18 h; procedure, shortened: as §3
Klebsiella pneumoniae [19] = assay: Antibacterial activity against Klebsiella pneumoniae 10-3 infected KM mouse systemic infection model assessed as decrease in mouse mortality administered orally twice after 1 and 4 hrs post infection measured up to 7 days; settings: 10-3, po; procedure, shortened: as §2
Staphylococcus aureus [20] = assay: Antibacterial activity against methicillin-sensitive Staphylococcus aureus 10-1 after 18 hrs by two fold serial dilution method; settings: 10-1, 18 h; procedure, shortened: as §3
Staphylococcus aureus [21] = assay: Antibacterial activity against methicillin-sensitive Staphylococcus aureus 10-2 after 18 hrs by two fold serial dilution method; settings: 10-2, 18 h; procedure, shortened: as §3
Enterococcus faecium [22] = assay: Antibacterial activity against Enterococcus faecium 09-4 after 18 hrs by two fold serial dilution method; settings: 09-4, 18 h; procedure, shortened: as §3
Staphylococcus aureus [23] = assay: Antibacterial activity against methicillin-sensitive Staphylococcus aureus 10-5 after 18 hrs by two fold serial dilution method; settings: 10-5, 18 h; procedure, shortened: as §3
[24] = system: Staphylococcus epidermidis; assay: Antibacterial activity against methicillin-sensitive Staphylococcus epidermidis 10-2 after 18 hrs by two fold serial dilution method; settings: 10-2, 18 h; procedure, shortened: as §3
Enterococcus faecium [25] = assay: Antibacterial activity against Enterococcus faecium 09-5 after 18 hrs by two fold serial dilution method; settings: 09-5, 18 h; procedure, shortened: as §3
Streptococcus pneumoniae = assay: Antibacterial activity against Streptococcus pneumoniae 10-1 after 18 hrs by two fold serial dilution method; settings: 10-1, 18 h; procedure, shortened: as §3
[26] = system: Staphylococcus epidermidis; assay: Antibacterial activity against methicillin-resistant Staphylococcus epidermidis 10-4 after 18 hrs by two fold serial dilution method; settings: 10-4, 18 h; procedure, shortened: as §1
Escherichia coli [27] = assay: Antibacterial activity against Escherichia coli 09-1 after 18 hrs by two fold serial dilution method; settings: 09-1, 18 h; procedure, shortened: as §3
Enterococcus faecalis [28] = assay: Antibacterial activity against Enterococcus faecalis 09-2 after 18 hrs by two fold serial dilution method; settings: 09-2, 18 h; procedure, shortened: as §3
Staphylococcus aureus [29] = assay: Antibacterial activity against methicillin-sensitive Staphylococcus aureus 10-4 after 18 hrs by two fold serial dilution method; settings: 10-4, 18 h; procedure, shortened: as §3
[30] = system: Staphylococcus epidermidis; assay: Ratio of gemifloxacin ED50 to compound ED50 for methicillin-resistant Staphylococcus epidermidis 10-4 infected KM mouse systemic infection model
Staphylococcus aureus [31] = assay: Antibacterial activity against Staphylococcus aureus ATCC 25923 after 18 hrs by two fold serial dilution method; settings: ATCC 25923, 18 h; procedure, shortened: as §3
[32] = system: Staphylococcus epidermidis; assay: Antibacterial activity against methicillin-sensitive Staphylococcus epidermidis 10-1 after 18 hrs by two fold serial dilution method; settings: 10-1, 18 h; procedure, shortened: as §3
Klebsiella pneumoniae [33] = assay: Antibacterial activity against Klebsiella pneumoniae 10-1 after 18 hrs by two fold serial dilution method; settings: 10-1, 18 h; procedure, shortened: as §3
Enterococcus faecium [34] = assay: Antibacterial activity against Enterococcus faecium 09-3 after 18 hrs by two fold serial dilution method; settings: 09-3, 18 h; procedure, shortened: as §3
Enterococcus faecium [35] = assay: Antibacterial activity against Enterococcus faecium 09-6 after 18 hrs by two fold serial dilution method; settings: 09-6, 18 h; procedure, shortened: as §3
Escherichia coli [36] = assay: Antibacterial activity against Escherichia coli ATCC 25922 after 18 hrs by two fold serial dilution method; settings: ATCC 25922, 18 h; procedure, shortened: as §3
Staphylococcus aureus [37] = assay: Antibacterial activity against methicillin-resistant Staphylococcus aureus 10-3 after 18 hrs by two fold serial dilution method; settings: 10-3, 18 h; procedure, shortened: as §1
Staphylococcus aureus [38] = assay: Antibacterial activity against methicillin-resistant Staphylococcus aureus 10-4 after 18 hrs by two fold serial dilution method; settings: 10-4, 18 h; procedure, shortened: as §1
[39] = system: Staphylococcus epidermidis; assay: Antibacterial activity against methicillin-resistant Staphylococcus epidermidis 10-2 after 18 hrs by two fold serial dilution method; settings: 10-2, 18 h; procedure, shortened: as §1
Staphylococcus aureus [40] = assay: Antibacterial activity against methicillin-resistant Staphylococcus aureus 10-2 infected KM mouse systemic infection model assessed as decrease in mouse mortality administered orally twice after 1 and 4 hrs post infection measured up to 7 days; settings: 10-2, po; procedure, shortened: as §2
Pseudomonas aeruginosa [41] = assay: Antibacterial activity against Pseudomonas aeruginosa 10-1 infected KM mouse systemic infection model assessed as decrease in mouse mortality administered orally twice after 1 and 4 hrs post infection measured up to 7 days; settings: 10-1, po; procedure, shortened: as §2
Enterococcus faecium [42] = assay: Antibacterial activity against Enterococcus faecium 09-1 after 18 hrs by two fold serial dilution method; settings: 09-1, 18 h; procedure, shortened: as §3
Enterococcus faecalis [43] = assay: Antibacterial activity against Enterococcus faecalis 09-1 after 18 hrs by two fold serial dilution method; settings: 09-1, 18 h; procedure, shortened: as §3
Escherichia coli [44] = assay: Antibacterial activity against Escherichia coli 10-1 after 18 hrs by two fold serial dilution method; settings: 10-1, 18 h; procedure, shortened: as §3
Escherichia coli [45] = assay: Antibacterial activity against Escherichia coli 09-3 after 18 hrs by two fold serial dilution method; settings: 09-3, 18 h; procedure, shortened: as §3

For NCC1CN(c2nc3c(cc2F)c(=O)c(C(=O)O)cn3C2CC2)C/C1=N\OCF (racemic), the MIC (Staphylococcus aureus [1]) was 32 µg/mL (≈ 78.6 µM), the Ratio ED50 [2] was 3.1 and the ED50 (Escherichia coli [3]) was 8.79 mg/kg. It also gave an MIC (Escherichia coli [4]) of 32 µg/mL (≈ 78.6 µM), an MIC (Escherichia coli [5]) of 16 µg/mL (≈ 39.3 µM) and an MIC (Staphylococcus aureus [6]) of 0.03 µg/mL (≈ 0.0736 µM). For the same compound, the MIC (Staphylococcus aureus [7]) was 0.5 µg/mL (≈ 1.23 µM), the MIC (Pseudomonas aeruginosa [8]) was 0.5 µg/mL (≈ 1.23 µM) and the MIC (Enterococcus faecium [9]) was 32 µg/mL (≈ 78.6 µM). It also gave an ED50 [10] of 8 mg/kg, an MIC (Escherichia coli [11]) of 0.5 µg/mL (≈ 1.23 µM) and an MIC (Klebsiella pneumoniae [12]) of 32 µg/mL (≈ 78.6 µM). For the same compound, the MIC [13] was 2 µg/mL (≈ 4.91 µM), the MIC (Pseudomonas aeruginosa [14]) was 0.5 µg/mL (≈ 1.23 µM) and the MIC (Pseudomonas aeruginosa [15]) was 32 µg/mL (≈ 78.6 µM). For the same compound, the MIC (Pseudomonas aeruginosa [16]) was 4 µg/mL (≈ 9.82 µM), the MIC (Staphylococcus aureus [17]) was 2 µg/mL (≈ 4.91 µM) and the MIC (Klebsiella pneumoniae [18]) was 0.5 µg/mL (≈ 1.23 µM). For the same compound, the ED50 (Klebsiella pneumoniae [19]) was greater than 160 mg/kg, the MIC (Staphylococcus aureus [20]) was 0.06 µg/mL (≈ 0.147 µM) and the MIC (Staphylococcus aureus [21]) was 8 µg/mL (≈ 19.6 µM). It also gave an MIC (Enterococcus faecium [22]) of 0.06 µg/mL (≈ 0.147 µM), an MIC (Staphylococcus aureus [23]) of 0.125 µg/mL (≈ 0.307 µM) and an MIC [24] of 64 µg/mL (≈ 157 µM). It also gave an MIC (Enterococcus faecium [25]) of 32 µg/mL (≈ 78.6 µM), an MIC (Streptococcus pneumoniae) of 0.06 µg/mL (≈ 0.147 µM) and an MIC [26] of 2 µg/mL (≈ 4.91 µM). It also gave an MIC (Escherichia coli [27]) of 32 µg/mL (≈ 78.6 µM), an MIC (Enterococcus faecalis [28]) of 32 µg/mL (≈ 78.6 µM) and an MIC (Staphylococcus aureus [29]) of 0.25 µg/mL (≈ 0.614 µM). The Ratio ED50 [30] was 3, the MIC (Staphylococcus aureus [31]) was 0.015 µg/mL (≈ 0.0368 µM) and the MIC [32] was 32 µg/mL (≈ 78.6 µM). It also gave an MIC (Klebsiella pneumoniae [33]) of 0.03 µg/mL (≈ 0.0736 µM), an MIC (Enterococcus faecium [34]) of 16 µg/mL (≈ 39.3 µM) and an MIC (Enterococcus faecium [35]) of 0.03 µg/mL (≈ 0.0736 µM). It also gave an MIC (Escherichia coli [36]) of 0.008 µg/mL (≈ 0.0196 µM), an MIC (Staphylococcus aureus [37]) of 32 µg/mL (≈ 78.6 µM) and an MIC (Staphylococcus aureus [38]) of 64 µg/mL (≈ 157 µM). The MIC [39] was 1 µg/mL (≈ 2.45 µM), the ED50 (Staphylococcus aureus [40]) was 16.9 mg/kg and the ED50 (Pseudomonas aeruginosa [41]) was 39.3 mg/kg. For the same compound, the MIC (Enterococcus faecium [42]) was 32 µg/mL (≈ 78.6 µM), the MIC (Enterococcus faecalis [43]) was 8 µg/mL (≈ 19.6 µM) and the MIC (Escherichia coli [44]) was 32 µg/mL (≈ 78.6 µM). It also gave an MIC (Escherichia coli [45]) of 32 µg/mL (≈ 78.6 µM).
